From PubChem BioAssay
RGS4 inh = human RGS4 inhibition; AID 463165; hit rate 0.45% among 310,000; HEK293 M3R/RGS4 inducible, Fluo-4 calcium flux; active compounds read high; triggered by carbachol at its EC20; B-score at 10 µM;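 active = B-score, a plate-corrected calcium signal, over three deviations above library mean, with baseline fluorescence within five deviations of library mean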;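 note: RGS4 expression induced by doxycycline in cells with stable M3 receptor; B-score is computed from the integrated fluorescence ratio over baseline after carbachol; higher B-score means a larger calcium signal and so more RGS4 inhibition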
RGS4 pot = potentiators or activators of RGS4 | B-score at 10 µM | HEK293 M3R/inducible RGS4, carbachol calcium flux Fluo4; active compounds read low | hit rate 0.92% among 310,000;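 active = B-score of the integrated calcium signal more than 4 SD below the library mean, with starting fluorescence not abnormally high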;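 note: negative B-score means reduced calcium response which marks RGS4 activation or potentiation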
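Detection: kinetic calcium fluorescence imaging with Fluo4-AM dye, 2 µM / Material: HEK293 cells with stable M3R and inducible RGS4 / Schedule: recording 10 s baseline at 1 Hz, 100 s post-agonist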
MrgX1 PAM = allosterically activates human MrgX1 receptor signaling; Q96LB2; MrgX1-HEK293, Fluo-4 calcium flux, FDSS; active compounds read high; B-score at 10 µM; hit rate 0.63% among 310,000; AID 588675;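 active = plate-corrected calcium response at least 3 library SD above typical, normal starting fluorescence, not activating the receptor alone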;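 note: compound read alongside a low EC10 to EC30 dose of BAM8-22 agonist; peak minus trough fluorescence over baseline measured at the second addition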
KCC2 mod = modulates chloride dependent transport by human KCC2; KCC2 cells, thallium flux FluoZin-2 fluorescence; hit rate 2.2% among 190,000; Q9H2X9; B-score of Tl+ flux slope (higher = more flux/activation; lower = inhibition) at 10 µM;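 active = thallium flux slope and its plate-corrected score both differing from the plate sample mean at a set confidence after two filtering rounds, in either direction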;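 note: slope of fluorescence scaled to starting intensity during 10 to 20 s after thallium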
MrgX1 antag = human MrgX1 receptor antagonism, primary screen; AID 588676; Q96LB2; MRGX1-HEK293 calcium flux, Fluo-4, BAM8-22 antagonism; active compounds read low; B-score at 10 µM; hit rate 1.3% among 310,000;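 active = calcium-response B-score plate-corrected more than 3 library SD below zero, starting fluorescence within 5 deviations, no agonist response on first addition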;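 note: peak minus trough fluorescence over baseline after final BAM8-22 challenge near maximal dose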
MrgX1 ag = activates human MrgX1 receptor signaling | Q96LB2 | MrgX1-HEK293 cells, Fluo-4 calcium fluorescence, agonist mode; active compounds read high | B-score at 10 µM | hit rate 0.44% among 310,000 | AID 588627;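 active = calcium response B-score plate-corrected fluorescence ratio at least 3 library SD, with starting fluorescence B-score inside 5 SD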
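Material: MrgX1-expressing HEK293 cells / Dosing: compound as first of three additions / Incubation: overnight seeding, then 1 h dark dye loading / Signal: Fluo-4 NW calcium fluorescence / Evaluation: B-scored fluorescence response ratio / Benchmarks: positive and negative control wells on each plate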
RGS4 activ val = confirmation of RGS4 activators; shares compounds with RGS4 pot; HEK293 M3R/RGS4 inducible, carbachol calcium flux Fluo4; inhibition, % at 10 µM; hit rate 89% among 1,100; AID 602282;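 active = inhibition above 3 SD of the buffer control wells, cut at about 41% in these data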;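 note: signal is the integrated peak-minus-minimum Fluo4 fluorescence over baseline ratio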
RGS4 act ctr = RGS4 activator counter-screen hit in non-induced cells; shares compounds with RGS4 pot; HEK293 M3R non-induced RGS4, Fluo4 calcium flux; after carbachol challenge at its EC90; inhibition, % at 10 µM; hit rate 82% among 1,100;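 active = inhibition exceeding 3 SD of buffer-only control wells, cut at about 26% in these data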;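 note: percent drop in integrated peak-minus-baseline over baseline Fluo4 ratio after carbachol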
Numbers stand for hits; n = inactive; x = no result shown. The list is not random: actives were taken first. Their share in the collection is about 4.7%.

SMILES	RGS4 inh	RGS4 pot	MrgX1 PAM	KCC2 mod	MrgX1 antag	MrgX1 ag	RGS4 activ val	RGS4 act ctr
CC(C)c1ccc(-c2cc(C(=O)N3CCOCC3)c3cc(Br)ccc3n2)cc1	n	-8.4	n	x	n	n	80	38
COc1ccc(-c2cc(C(=O)N3CCN(c4ccccc4O)CC3)c3ccccc3n2)cc1OC	n	-7.7	n	x	n	n	92.5	82.3
CSCC[C@H](NC(=O)OC(C)(C)C)C(=O)N/N=C/c1ccc2nccnc2c1	n	-12	n	n	n	n	n	n
CCCCCCCCCn1c2c(c(=N)c3c1CCC3)CCCC2	n	-11.3	x	n	x	x	92.5	95.3
COc1cc(CNc2ccccc2)c([N+](=O)[O-])cc1OC	n	n	n	x	n	n	x	x
CN1CCCC(C#CC(O)(c2ccccc2)c2ccccc2)C1 (configuration not stated)	n	-10.9	n	x	n	n	94.0	92.3
CC(C)(C)NC(=O)COC(=O)c1c2c(nc3ccccc13)CCC2	n	-9.6	n	x	n	n	44	n
CC1COc2ccccc2N1S(=O)(=O)c1cc(Cl)ccc1Cl (configuration not stated)	n	n	n	x	n	n	x	x
CCOC(=O)c1cc(CC)sc1NC(=O)COC(=O)C1CCC1	n	n	n	x	n	n	x	x
CN1CCC(Oc2ccc(Sc3ccccc3)cc2)CC1	n	-8.2	n	x	n	n	86	41
COc1cccc(NC(=S)N2CCC(c3ccc(C)cc3)C2)c1 (configuration not stated)	n	n	n	x	n	n	x	x
CNc1nc(Cl)c(SC)c(NCc2cccc(OC)c2)n1	n	n	n	x	n	n	x	x
CCn1cc(C2C(C(=O)Nc3ccc(Br)cn3)=C(C)NC3=C2C(=O)CCC3)c(C)n1 (configuration not stated)	n	n	n	n	n	n	x	x
CCOC1=C/C(=C/c2c(N)n3nc(-c4ccccc4)sc3nc2=O)C=CC1=O	n	-12.1	x	n	x	x	65.0	33.3
COc1ccccc1/C=C/CN1CCC(n2nccc2NC(=O)CCc2ccccc2)CC1	n	-8.15	n	x	n	n	61.0	83.8
COc1cccc(C(=O)C2CCCN(Cc3cccc(-n4nc(C)cc4C)c3)C2)c1 (configuration not stated)	n	-9.79	n	n	n	n	93.0	75.3
O=C(NCCc1ccccc1)c1cc(S(=O)(=O)N2CCCC2)ccc1F	n	n	n	x	n	n	x	x
CC1CCN(S(=O)(=O)c2ccc3c(ccn3CCC(=O)NC(C)C)c2)CC1	n	-7.88	n	x	n	n	n	n
Cc1nn(C(C)C)c(C)c1CN1CCCC(C(=O)c2cccc(OC(C)C)c2)C1 (configuration not stated)	n	-8.39	n	n	n	n	70.5	83.8
CCOC(=O)c1ccc(NC(=O)c2ccccc2[N+](=O)[O-])cc1	n	n	n	n	n	n	x	x
N#Cc1ccsc1NC(=O)CCN1CCN(C(c2ccccc2)c2ccccc2)CC1	n	-9.1	n	x	n	n	74	84
Cc1ccc(C(=O)NNC(=O)/C=C\C(=O)O)cc1	n	n	n	n	n	n	x	x
CCCCNc1c2c3c(cccc3n(C)c1=O)C(=O)c1ccccc1-2	n	-12	n	n	n	n	100	97
Cc1cccc(OCc2nc(C#N)c(N3CC(C)CC(C)C3)o2)c1 (configuration not stated)	n	-9.07	n	x	n	n	93.5	70.3
CN(C)C(CNC(=O)c1ccc(C2SCCS2)cc1)c1ccccc1 (configuration not stated)	n	-10	n	x	n	n	93.5	80.3
SMILES	RGS4 inh	RGS4 pot	MrgX1 PAM	KCC2 mod	MrgX1 antag	MrgX1 ag	RGS4 activ val	RGS4 act ctr
N#Cc1c(N2CCCCC2)nc(N)c2c(N)nc3c(c12)CC(c1ccccc1)O3 (configuration not stated)	n	n	n	x	n	n	x	x
CCCc1ccc(-c2cc(C(=O)N3CCN(c4ccccn4)CC3)c3ccccc3n2)cc1	n	-11.6	n	x	n	n	52.0	n
O=C(NC1=NCCS1)c1cc(-c2ccc(F)cc2)nc2ccccc12	n	n	n	n	n	n	x	x
O=C(CN1C(=O)NC2(CCCCC2)C1=O)Oc1ccc2c(C(F)(F)F)cc(=O)oc2c1	n	n	n	x	n	n	x	x
Cc1ccc(/C=c2\sc3n(c2=O)CN(c2ccc(Br)cc2)CN=3)o1	n	n	n	x	n	n	x	x
NC(=O)CSc1nc(N)c2c3c(sc2n1)CCCCC3	n	n	n	n	n	n	x	x
COc1ccc(OC)c(/C=C/c2nc3ccccc3[nH]c2=O)c1	n	-7.7	n	x	n	n	60	44
CCc1cc(C(=O)N(C)CC(=O)N(CC(C)C)c2c(N)n(CC(C)C)c(=O)[nH]c2=O)sc1C	n	n	n	x	n	n	x	x
Cc1cc(C)n(-c2nc3ccccc3c(=O)n2OCC(=O)N(C)C)n1	n	n	n	n	n	n	x	x
COc1cccc(-c2ccc(NC(=O)C3CCCN(Cc4cnn(C(C)C)c4)C3)cc2)c1 (configuration not stated)	n	-11	n	x	n	n	92	79
O=C(COc1ccc(Cl)cc1)N1CCN(C(=O)c2ccccc2F)CC1	n	n	n	x	n	n	x	x
COC(=O)CCc1c(C)c(C(=O)c2cc(F)c(F)c(F)c2F)c2ccccn12	n	n	n	n	n	n	x	x
CN(Cc1ccccc1)C(=O)COC(=O)C1CCN(S(=O)(=O)c2ccc(Cl)c(C(F)(F)F)c2)CC1	n	n	n	x	n	n	x	x
CCc1ccc(NC(=O)CCc2nc3cccnc3n2Cc2ccc(OC)cc2)cc1	n	-8	n	n	n	n	n	n
CCOc1ccc(NS(=O)(=O)c2ccc(C(=O)NNC(=O)c3ccccc3O)cc2)cc1	n	n	n	x	n	n	x	x
C/C(=C\C=C(C#N)C#N)c1cc(C#N)c(N)o1	n	-8.3	x	n	x	x	62	57
